Each block holds one compound with its values, some of them ahead of it. Calls of active or inactive are those of the source. The rule behind the calls is not given here.
Key:
Beta-secretase 1 = Beta-secretase 1 (Homo sapiens, UniProt P56817); experiment: Inhibition of recombinant human BACE1 using RhEVNLDAEFK-Quencher as substrate after 60 mins by fluorescence assay
[1] = target: T1, High mobility group protein B1 (Homo sapiens) (UniProt P09429); experiment: Inhibition of LPS-induced HMGB1 release in HUVEC at > 0.2 uM pretreated with bacterial LPS for 16 hrs followed by compound treatment measured after 6 hrs by ELISA; type: cell-based
T1 sequence (whole entry): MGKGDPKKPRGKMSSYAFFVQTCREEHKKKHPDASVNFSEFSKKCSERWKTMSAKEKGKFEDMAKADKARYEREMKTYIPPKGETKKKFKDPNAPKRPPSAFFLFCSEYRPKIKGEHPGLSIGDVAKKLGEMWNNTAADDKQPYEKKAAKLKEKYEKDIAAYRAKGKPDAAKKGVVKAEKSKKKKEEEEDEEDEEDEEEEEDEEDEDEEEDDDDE

HUVEC [2] = experiment: Effect on HMGB1 release in HUVEC at > 0.2 uM after 6 hrs by ELISA; type: ADME, cell-based; details: human
Mus musculus [3] = experiment: Antisepsis activity in C57BL/6 mouse assessed as inhibition of CLP-induced mortality at 56 ug/kg, iv administered twice daily at 12 and 50 hrs post CLP measured every 6 hrs post CLP for 150 hrs (reference value: 40%); type: functional; details: C57BL/6, iv
Mus musculus [4] = experiment: Antisepsis activity in C57BL/6 mouse assessed as inhibition of CLP-induced HMGB1 release in serum at 28 to 56 ug/kg, iv administered 12 hrs post CLP challenge by ELISA; type: functional, organism-based
Summary of the method: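 Male C57BL/6 mice underwent CLP and received compound iv (28 or 56 μg/kg) 12 h later; n = 5. Mice killed 24 h after CLP. Serum HMGB1 measured by ELISA.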

[5] = target: T1, High mobility group protein B1 (Homo sapiens); experiment: Inhibition of HMGB1-induced TLR2 expression level in HUVEC at 0.1 to 1 uM after 6 hrs by ELISA; type: cell-based
Summary of the method: (§1)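 Confluent HUVECs activated with HMGB1 (1 μg/mL, 16 h), then incubated with compound for 6 h. Surface TLR2, TLR4 and RAGE determined by cell-based ELISA with specific antibodies.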

[6] = target: T1, High mobility group protein B1 (Homo sapiens); experiment: Inhibition of HMGB1-induced TLR4 expression level in HUVEC at 0.1 to 1 uM after 6 hrs by ELISA; type: cell-based; summary of the method: as §1
[7] = target: T1, High mobility group protein B1 (Homo sapiens); experiment: Inhibition of HMGB1-induced RAGE expression level in HUVEC at 0.1 to 1 uM after 6 hrs by ELISA; type: cell-based; summary of the method: as §1
HUVEC [8] = experiment: Cytotoxicity against HUVEC assessed as reduction in cell viability up to 5 uM after 48 hrs by MTT assay; type: cell-based; details: human
Summary of the method: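 HUVECs (passage 3–5; 5 × 10^3 cells/well) seeded for 24 h, then exposed to compound for 48 h. MTT (1 mg/mL) added for 4 h. Formazan dissolved in DMSO and read at 540 nm.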

HUVEC [9] = experiment: Effect on barrier integrity in HUVEC at 1 uM after 6 hrs by spectrophotometric method; type: ADME, cell-based; details: human
Summary of the method: (§2)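 HUVECs (5 × 10^4 cells/well) grown 3 days on 3 μm Transwells to confluence. Monolayers exposed to LPS (100 ng/mL, 4 h) or HMGB1 (1 μg/mL, 16 h), or left unstimulated, then treated with compound for 6 h. Flux of albumin-bound Evans blue measured spectrophotometrically.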

Lipopolysaccharide (LPS) = experiment: Inhibition of bacterial LPS-mediated disruption of barrier integrity in HUVEC by measuring flux of albumin-bound evans blue after 6 hrs by spectrophotometric method; type: cell-based; details: Bacteria; summary of the method: as §2
[10] = target: T1, High mobility group protein B1 (Homo sapiens); experiment: Inhibition of HMGB1-mediated disruption of barrier integrity in HUVEC by measuring flux of albumin-bound evans blue after 6 hrs by spectrophotometric method; type: cell-based; summary of the method: as §2
Mus musculus [11] = experiment: Antisepsis activity in C57BL/6 mouse assessed as inhibition of HMGB1-induced vascular hyperpermeability by measuring amount of evans blue in the peritoneal washings at 28 to 56 ug/kg, iv pretreated with HMGB1 for 16 hrs followed by compound treatment measured after 6 hrs […]; type: functional, organism-based
Summary of the method: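 Mice given iv HMGB1 (2 μg/mouse) for 16 h, then compound (28 or 56 μg/kg) for 6 h. 1% Evans blue in saline injected iv; mice killed 30 min later. Peritoneal washings (5 mL saline) centrifuged at 200g for 10 min and read at 650 nm. Dye leak read from a standard curve as μg/mouse; n = 5.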

[12] = target: T1, High mobility group protein B1 (Homo sapiens); experiment: Inhibition of HMGB1-mediated p38 MAPK phosphorylation in HUVEC at 0.1 to 1 uM after 6 hrs by ELISA; type: cell-based
Summary of the method: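 HUVECs activated with HMGB1 (1 μg/mL, 16 h), then treated with compound for 6 h. Phospho-p38 MAPK measured by ELISA kit.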

Mus musculus [13] = experiment: Antisepsis activity in C57BL/6 mouse CLP surgery model assessed as reduction in bacterial burden in peritoneal lavage fluid at 28 to 56 ug/kg, iv measured after 24 hrs; type: functional, organism-based
Summary of the method: (§3)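 Male C57BL/6 mice (27 g) underwent CLP: cecum ligated 5 mm from tip and punctured once with a 22-gauge needle. Peritoneal lavage fluid and blood collected 24 h after CLP and centrifuged. Diluted samples plated on 5% sheep blood agar at 37 °C for 24 h, then CFUs counted; n = 10.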

Mus musculus [14] = experiment: Antisepsis activity in C57BL/6 mouse CLP surgery model assessed as reduction in bacterial burden in blood at 28 to 56 ug/kg, iv measured after 24 hrs; type: functional, organism-based; summary of the method: as §3
[15] = target: T1, High mobility group protein B1 (Homo sapiens); experiment: Inhibition of HMGB1-mediated VCAM-1 expression level in HUVEC at 0.1 to 1 uM after 6 hrs by ELISA; type: cell-based
Summary of the method: (§4)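 Confluent HUVECs treated with HMGB1 (1 μg/mL, 16 h), then compound (0–1 μM) for 6 h. Cells fixed in 1% paraformaldehyde and probed with anti-VCAM-1, ICAM-1 or E-selectin (1:50, 1 h, 37 °C). Peroxidase anti-mouse IgG (1:2000) added, developed with o-phenylenediamine, read at 490 nm.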

[16] = target: T1, High mobility group protein B1 (Homo sapiens); experiment: Inhibition of HMGB1-mediated ICAM-1 expression level in HUVEC at 0.1 to 1 uM after 6 hrs by ELISA; type: cell-based; summary of the method: as §4
[17] = target: T1, High mobility group protein B1 (Homo sapiens); experiment: Inhibition of HMGB1-mediated E-selectin expression level in HUVEC at 0.1 to 1 uM after 6 hrs by ELISA; type: cell-based; summary of the method: as §4
[18] = target: T1, High mobility group protein B1 (Homo sapiens); experiment: Inhibition of HMGB1-mediated human neutrophil adhesion in HUVEC after 6 hrs by ELISA; type: cell-based
Summary of the method: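 HUVEC monolayers treated with HMGB1 (1 μg/mL, 16 h), then compound (0–1 μM) for 6 h. Human neutrophils (1.5 × 10^6 cells/mL) labelled with Vybrant DiD dye and added to the washed monolayers. Adhesion measured by fluorescence.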

[19] = target: T1, High mobility group protein B1 (Homo sapiens); experiment: Inhibition of HMGB1-mediated human neutrophil migration in HUVEC after 6 hrs by crystal violet staining based microscopy; type: cell-based
Summary of the method: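 HUVECs (6 × 10^4 cells/well) grown 3 days on 8 μm Transwells, then treated with HMGB1 (1 μg/mL, 16 h) and compound for 6 h before cells added to the upper chamber. Migrated cells fixed in 8% glutaraldehyde and stained with 0.25% crystal violet. Nine 200× fields per well counted; run in duplicate; migration index.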

Mus musculus [20] = experiment: Antisepsis activity in C57BL/6 mouse CLP surgery model assessed as inhibition of HMGB1-induced leukocyte migration into peritoneal cavity at 28 to 56 ug/kg, iv; type: functional, organism-based
Summary of the method: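 Mice given HMGB1 (2 μg/mouse) iv for 16 h, then compound (28 or 56 μg/kg) for 6 h. Peritoneal cavity washed with 5 mL saline after 6 h. Fluid diluted in Türk's solution (0.01% crystal violet, 3% acetic acid). Leukocytes counted by light microscopy.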

Mus musculus [21] = experiment: Antisepsis activity in C57BL/6 mouse assessed as inhibition of CLP-induced death at 56 ug/kg, iv measured 12 hrs post CLP; type: functional, organism-based
Mus musculus [22] = experiment: Antisepsis activity in C57BL/6 mouse assessed as inhibition of CLP-induced ALT level in plasma at 28 to 56 ug/kg, iv at 12 and 50 hrs post CLP surgery; type: functional, organism-based
Summary of the method: (§5)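 Male C57BL/6 mice underwent CLP and received compound iv (28 or 56 μg/kg) at 12 and 50 h after CLP. Animals bled out. AST, ALT, BUN, creatinine and LDH measured in plasma/serum with biochemical kits. IL-1β, IL-6, IL-10, MCP-1 and TNF-α measured by ELISA. Means ± SD of five independent experiments.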

Mus musculus [23] = experiment: Antisepsis activity in C57BL/6 mouse assessed as inhibition of CLP-induced AST level in plasma at 28 to 56 ug/kg, iv at 12 and 50 hrs post CLP surgery; type: functional, organism-based; summary of the method: as §5
Mus musculus [24] = experiment: Antisepsis activity in C57BL/6 mouse assessed as inhibition of CLP-induced creatinine level in plasma at 28 to 56 ug/kg, iv at 12 and 50 hrs post CLP surgery; type: functional, organism-based; summary of the method: as §5
Mus musculus [25] = experiment: Antisepsis activity in C57BL/6 mouse assessed as inhibition of CLP-induced blood urea nitrogen level in plasma at 28 to 56 ug/kg, iv at 12 and 50 hrs post CLP surgery; type: functional, organism-based; summary of the method: as §5
Mus musculus [26] = experiment: Antisepsis activity in C57BL/6 mouse assessed as inhibition of CLP-induced lactate dehydrogenase level in plasma at 28 to 56 ug/kg, iv at 12 and 50 hrs post CLP surgery; type: functional, organism-based; summary of the method: as §5
Mus musculus [27] = experiment: Antisepsis activity in C57BL/6 mouse assessed as inhibition of CLP-induced IL-1beta level in blood at 28 to 56 ug/kg, iv at 12 and 50 hrs post CLP surgery by ELISA; type: functional, organism-based; summary of the method: as §5
Mus musculus [28] = experiment: Antisepsis activity in C57BL/6 mouse assessed as inhibition of CLP-induced IL-6 level in blood at 28 to 56 ug/kg, iv at 12 and 50 hrs post CLP surgery by ELISA; type: functional, organism-based; summary of the method: as §5
Mus musculus [29] = experiment: Antisepsis activity in C57BL/6 mouse assessed as inhibition of CLP-induced IL-10 level in blood at 28 to 56 ug/kg, iv at 12 and 50 hrs post CLP surgery by ELISA; type: functional, organism-based; summary of the method: as §5
Mus musculus [30] = experiment: Antisepsis activity in C57BL/6 mouse assessed as inhibition of CLP-induced TNFalpha level in blood at 28 to 56 ug/kg, iv at 12 and 50 hrs post CLP surgery by ELISA; type: functional, organism-based; summary of the method: as §5
Mus musculus [31] = experiment: Antisepsis activity in C57BL/6 mouse assessed as inhibition of CLP-induced MCP1 level in blood at 28 to 56 ug/kg, iv at 12 and 50 hrs post CLP surgery by ELISA; type: functional, organism-based; summary of the method: as §5

Sequence of Beta-secretase 1 (P56817 whole entry): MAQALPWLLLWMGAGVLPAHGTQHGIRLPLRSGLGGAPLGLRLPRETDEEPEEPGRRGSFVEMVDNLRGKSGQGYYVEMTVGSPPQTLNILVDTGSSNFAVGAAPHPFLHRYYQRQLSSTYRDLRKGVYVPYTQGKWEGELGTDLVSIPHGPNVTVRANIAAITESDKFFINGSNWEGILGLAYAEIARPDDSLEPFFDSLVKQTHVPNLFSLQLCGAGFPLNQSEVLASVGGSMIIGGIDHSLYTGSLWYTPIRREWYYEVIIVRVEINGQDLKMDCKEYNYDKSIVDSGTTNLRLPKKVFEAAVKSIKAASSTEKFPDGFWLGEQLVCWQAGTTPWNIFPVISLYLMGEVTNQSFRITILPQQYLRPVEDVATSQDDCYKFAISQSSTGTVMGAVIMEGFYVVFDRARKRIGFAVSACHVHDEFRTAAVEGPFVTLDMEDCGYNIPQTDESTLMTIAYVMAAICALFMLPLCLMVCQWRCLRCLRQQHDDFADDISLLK

IC50 (Beta-secretase 1): 5.6 µM
Structure (SMILES): Cc1c(O)cc2oc3c(c(=O)c2c1O)-c1ccc(O)cc1OC3O (stereo not drawn) [BOERAVINONE E]

Structure (SMILES): Cc1c(O)cc2oc3oc4ccccc4c3c(=O)c2c1O
inhibition [1]: Active
Activity (HUVEC [2]): Non-Toxic
mortality at 0.056 mg/kg (Mus musculus [3]): 60%
inhibition (Mus musculus [4]): Active
inhibition [5]: Active
inhibition [6]: Active
inhibition [7]: Active
Activity (HUVEC [8]): Non-Toxic
Activity (HUVEC [9]): Non-Toxic
inhibition (Lipopolysaccharide (LPS)): Dose-dependent effect
inhibition [10]: Dose-dependent effect
inhibition (Mus musculus [11]): Active
inhibition [12]: Active
Activity (Mus musculus [13]): Active
Activity (Mus musculus [14]): Active
inhibition [15]: Active
inhibition [16]: Active
inhibition [17]: Active
inhibition [18]: Dose-dependent effect
inhibition [19]: Dose-dependent effect
inhibition (Mus musculus [20]): Active
inhibition (Mus musculus [21]): inactive
inhibition (Mus musculus [22]): Active
inhibition (Mus musculus [23]): Active
inhibition (Mus musculus [24]): Active
inhibition (Mus musculus [25]): Active
inhibition (Mus musculus [26]): Active
inhibition (Mus musculus [27]): Active
inhibition (Mus musculus [28]): Active
inhibition (Mus musculus [29]): Active
inhibition (Mus musculus [30]): Active
inhibition (Mus musculus [31]): Active
